Bioassay records (PubChem)
MPTP inh: inhibitors of mitochondrial permeability transition pore; 360,000 tested, 1.4% active; isolated mouse mitochondria, Ca2+ swelling absorbance, 30 min; inhibition, % at 10 µM; AID 602449;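 active = inhibition of 50% or more, scaled per plate between neutral and stimulator controls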;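 also: 0% = DMSO wells given calcium and 100% = 1 mM EGTA wells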
SENP1 FRET inh: inhibitors of human SENP1 SUMO protease catalytic domain. recombinant SENP1 catalytic domain, CyPet-SUMO1-YPet FRET cleavage. AID 624204. inhibition, % at 10 µM. 360,000 tested, 0.21% active;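 active = inhibition at least 30% at 10 µM, raw YFP signal under a set limit, fluorescence ratio 0.5 to 1.5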;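 also: 0% = enzyme with DMSO and 100% = no enzyme wells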
Target sequence (Q9P0U3 419-644 limits assumed): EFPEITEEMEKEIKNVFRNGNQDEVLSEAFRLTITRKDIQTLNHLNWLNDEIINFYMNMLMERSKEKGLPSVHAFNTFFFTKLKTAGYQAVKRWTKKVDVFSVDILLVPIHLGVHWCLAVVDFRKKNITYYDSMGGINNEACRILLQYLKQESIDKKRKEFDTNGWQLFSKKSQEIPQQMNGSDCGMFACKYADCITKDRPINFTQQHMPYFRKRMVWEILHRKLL
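Assay system – human recombinant His6-tagged SENP1 catalytic domain enzyme · Input – SENP1 enzyme, 20 pM final · Buffer or medium – Tris pH 8 buffer plus EDTA, NaCl, BME, BSA, NP40, catalase · Schedule – 50 min reaction at room temperature · Technique – FRET read of cyan and yellow fluorescence · Control set – no-enzyme wells low, DMSO-plus-enzyme wells high control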
EBI2 block: EBI2 (human) antagonism; AID 651636; 360,000 tested, 0.81% active; inhibition, % at 5 µM; P32249; EBI2 beta-arrestin recruitment, luminescence, 7a,25-OHC stimulated; in the data active = inhibition above about 38%;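 also: enzyme fragment complementation signal reports receptor beta-arrestin coupling in cells; 0% = agonist plus DMSO wells and 100% = wells without agonist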
Target sequence (P32249 whole entry, looked up, the tested form may be a part): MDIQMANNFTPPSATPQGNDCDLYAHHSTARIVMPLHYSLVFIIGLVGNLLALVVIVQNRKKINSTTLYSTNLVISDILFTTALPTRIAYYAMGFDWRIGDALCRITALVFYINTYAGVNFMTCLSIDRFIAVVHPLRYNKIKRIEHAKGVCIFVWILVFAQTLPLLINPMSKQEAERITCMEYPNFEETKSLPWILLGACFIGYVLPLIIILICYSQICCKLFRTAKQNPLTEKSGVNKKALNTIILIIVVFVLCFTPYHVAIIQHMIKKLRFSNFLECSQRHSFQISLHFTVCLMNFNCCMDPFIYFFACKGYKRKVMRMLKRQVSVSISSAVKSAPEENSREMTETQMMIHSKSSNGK
GRIN3A LBD mod: modulators (binders) of human NR3A ligand-binding domain. NR3A LBD differential scanning fluorimetry, Tm shift; 0% = protein alone, 100% = glycine-bound protein. Tm shift relative to glycine control, % at 25 µM. AID 1259313. 340,000 tested, 2.5% active;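 active = melting temperature shift of at least 10% of the positive control shift, at one fixed dose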
SENP1 inh conf: SENP1 (human) inhibition, single concentration confirmation | shares compounds with SENP1 FRET inh | recombinant SENP1, CyPet-SUMO1-YPet FRET cleavage | inhibition, % at 10 µM | 520 tested, 34% active | AID 651678; in the data active = inhibition mostly above about 35%, no sharp cut-off; inactive = mostly below about 32%;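 also: 0% = enzyme with DMSO and 100% = no enzyme control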
SENP1 kin conf: SENP1 (human) inhibition, kinetic confirmation; shares compounds with SENP1 FRET inh; recombinant SENP1, CyPet-SUMO1-YPet FRET kinetic cleavage; inhibition, % at 10 µM; 520 tested, 26% active; in the data active = inhibition mostly above about 32%, no sharp cut-off; inactive = mostly below about 29%;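 also: 0% = DMSO with enzyme and 100% = no enzyme substrate only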
EBI2 conf: EBI2 (human) antagonism, single concentration confirmation. shares compounds with EBI2 block. EBI2 beta-arrestin luminescence, 7a,25-OHC antagonism. inhibition, % at 5 µM. 2,400 tested, 29% active. AID 651997;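 active = inhibition of at least 50%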
EBI2 ag: counter-screen for EBI2 antagonists: EBI2 agonist activity; EBI2-expressing cells, agonist mode, luminescence, 60 min; 0% vehicle, 100% 7α,25-dihydroxycholesterol control; 2,400 tested, under 10 active; shares compounds with EBI2 block; activation, % at 5 µM;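 active = activation of at least 50%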
bGal counter: beta-galactosidase inhibition counter-screen; shares compounds with EBI2 block; purified beta-galactosidase, luminescent Galacton Star, 15 min; inhibition, % at 5 µM; 2,400 tested, 1% active; AID 652176;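 active = replicate-average signal at least 3 plate SD below neutral wells, shown as high inhibition, flagging enzyme-inhibiting false positives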;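 also: 0% = DMSO wells with enzyme and 100% = wells lacking enzyme; higher means stronger loss of beta-gal luminescence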
An asterisk follows results filed as active; . = no result given; ! = a repeat was not active. Hits are enriched below; roughly 4.4% of the tested compounds scored in any of these assays.

SMILES	MPTP inh	SENP1 FRET inh	EBI2 block	GRIN3A LBD mod	SENP1 inh conf	SENP1 kin conf	others
CCOC(=O)c1c(N)n(-c2ccc(N)cc2)c2nc3ccccc3nc12	0	-11	-8	0	.	.
Nc1ccc(C2CCCc3nonc32)c2nonc12 (centres undefined)	0	35*	5	1	51*	28
Cc1ccc(-c2nc(CSCC(=O)N3CCCC3)c(C)o2)cc1	2	1	5	-1	.	.
O=C(NC(Cc1ccccc1)C(=O)O)/C(=C\c1ccc([N+](=O)[O-])cc1)NC(=O)c1ccco1 (centres undefined)	0	33*	-17	-1	2	4
COc1ccccc1NC(=O)CON=C(N)CC(=O)NC1CCCCC1	0	55*	-4	-1	51*	46*
COc1cccc(CN2CC(C(=O)NCCC3=CCCCC3)CCC2=O)c1 (centres undefined)	-1	0	10	0	.	.
O=C(CCNS(=O)(=O)c1ccc(Cl)cc1)N1CCOCC1	-2	0	3	-3	.	.
Cc1c(/C=N/Nc2ccc([N+](=O)[O-])cn2)c2ccccc2n1Cc1ccccc1	6	63*	4	-2	7	9
CN(Cc1ccccc1)C(=O)c1cccc(NC(=O)C2CCCN(C(=O)OC(C)(C)C)C2)c1 (centres undefined)	6	-1	2	-2	.	.
CSc1nnc(C(C)(C)C)c(=O)n1/N=C/c1c(O)ccc2ccccc12	15	33*	-11	-3	-7	3
CCC(=O)Nc1nonc1-c1nc2ccccc2n1Cc1ccccc1	-1	-2	5	3	.	.
Cn1c(SCC(O)c2ccccc2)nnc1-c1ccc2ccccc2c1 (centres undefined)	3	2	4	-1	.	.
COc1ccc(-c2ccc(-c3noc(C)n3)c(OC)n2)cc1	-2	-56	5	1	.	.
Oc1ccc(Cl)cc1C1=Nc2ccccc2N=C(c2ccco2)C1	4	67*	12	1	64*	52*
COCC(C)n1c(C)cc(C(=O)COC(=O)c2c(NC(C)=O)sc(C)c2C)c1C (centres undefined)	1	-1	6	2	.	.
O=C(Nc1ccc(S(=O)(=O)N2CCCC2)cc1)c1cccnc1Cl	0	0	2	1	.	.
O=C(/C=C/c1ccc(OCCCF)cc1)NCc1ccc(Cl)cc1	-1	3	50*	-3	.	.	EBI2 conf=36;EBI2 ag=0;bGal counter=3
Cc1nc2[nH]onc2c2nccc(=O)c12	0	52*	-5	-1	50*	48*
CC(=O)c1ccccc1Oc1nc(CN2CCOCC2)nc2scc(-c3cccs3)c12	0	44*	11	-4	52*	33*
Cn1c(N)c(Sc2ccc(F)cc2)c(=O)n(C)c1=O	1	-1	-5	1	.	.
Cc1ccc2nc(N/N=C/c3ccccc3C#N)nc(-c3ccccc3)c2c1	1	-54	8	-1	.	.
CN(C)CCNc1ccc(CO)c2oc3ccc(O)cc3c(=O)c12	0	58*	7	-1	65*	39*
COc1cccc(CNC(=O)Cc2ccc(-c3ccccc3)cc2)c1	1	55*	6	-1	18	20
Cc1cc(C)c2cc(C#N)c(SCC(=O)Nc3cc(C)on3)nc2c1	1	50*	10	1	-14	6
O=C(NCCSCc1ccccc1)c1ccc(C2SCC(=O)N2Cc2ccccc2)cc1 (centres undefined)	4	63*	17	2	45*	50*
SMILES	MPTP inh	SENP1 FRET inh	EBI2 block	GRIN3A LBD mod	SENP1 inh conf	SENP1 kin conf	others
COc1ccccc1Cc1c(-c2cccc(Br)c2)nc2ccc(Cl)cn12	1	33*	-5	.	6	-2
COc1ccc2oc(C(=O)NNC(=O)c3ccc(F)cc3)c(C)c2c1	-1	-7	-1	2	.	.
O=C(N/N=C/c1cc(Br)c(Br)o1)c1cccnc1	1	35*	-20	-3	7	3
CCOc1cc(/C=C2\SC(=S)N(NS(=O)(=O)c3ccccc3)C2=O)ccc1O	9	82*	11	-6	124*	70*
COc1ccc(/C=N/Nc2ccccc2C(=O)O)cc1Cn1cc([N+](=O)[O-])cn1	1	-6	-13	-2	.	.
c1cc(Nc2cccc3nccnc23)c2nccnc2c1	0	52*	14	0	61*	41*
CCc1cc2c(N=Nc3c(O)[nH]c4ccccc34)ncnc2s1	1	59*	23	1	4	-15
CCC(Sc1nnc(-c2ccco2)n1C)C(=O)Nc1nnc(C)s1 (centres undefined)	0	0	0	0	.	.
COc1ccccc1Cc1c(-c2ccc(Cl)cc2)nc2ccc(Br)cn12	2	42*	10	.	-3	1
Cc1noc(C)c1C(=O)OCC(=O)Nc1ccccc1SCC#N	0	44*	-7	0	17	14
COc1ccc([C@H]2CC(=O)C=C(c3ccc4cc[nH]c4c3)C2)cc1	1	-18	49*	-6	.	.	EBI2 conf=36;EBI2 ag=0;bGal counter=6
O=C1CCC[C@@H]2C[C@@]3(C[C@@H]4CCN1[C@H]24)Nc1cc(Cl)c(Cl)cc1NC3=NCc1ccccc1	-2	-1	7	-2	.	.
O=C1/C(=C/c2ccc([N+](=O)[O-])cc2)Oc2cc(O)ccc21	14	62*	-4	4	45*	26
CC(C)(C)OC(=O)N/N=C/c1ccc(N2CCOCC2)s1	0	44*	-5	2	64*	43*
CN(C)C(=O)c1c2c(nc3ccccc13)-c1ccccc1CC2	0	-4	-15	2	.	.
COc1cc(/C=C/C(=O)OCC(=O)Nc2ccc(C)cc2[N+](=O)[O-])ccc1O	1	38*	2	0	1	7
COc1ccc(CNC(=O)COC(=O)c2ccc3ccccc3n2)cc1	-1	38*	-18	-2	26	23
